Source: PubChem BioAssay
Compounds with a hit are over-represented: about 4% of the library has one in this group of screens.
FGF22 binding: FGF22 (human) thermal shift binding; Q9HCT0; recombinant FGF22 thermal shift, SYPRO orange fluorescence; percent of sucrose octasulfate shift, DMSO zero; activity (Tm shift, normalised), % at 9.99 µM; hit rate 1.5% among 340,000;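 active means mean Tm shift, scaled 0 neutral to 100 positive control, at about 1.3% or above, every replicate too, limit read from the data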
Target sequence (Q9HCT0 whole entry, looked up): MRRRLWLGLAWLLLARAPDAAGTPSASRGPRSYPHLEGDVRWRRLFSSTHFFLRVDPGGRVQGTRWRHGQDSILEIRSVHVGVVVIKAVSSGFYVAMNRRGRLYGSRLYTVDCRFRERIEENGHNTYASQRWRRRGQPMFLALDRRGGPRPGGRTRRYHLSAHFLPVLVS
Ecoli rRNA inh: selective bacterial rRNA inhibition in E. coli | GFP signal change (wild-type ribosome), % (no concentration beside the values) | hit rate 1.6% among 350,000 | E. coli WT GFP vs humanized-ribosome RFP mutants, fluorescence, 24 h; stronger effect = lower value; DMSO median 0, no signal -100 | AID 720706;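 active means significant combined selectivity score with lowered wild-type GFP, culture density cut under 30%, mutant RFP and density less affected; inactive means any of these conditions unmet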
SIRT5 inh: inhibitors of human sirtuin-5 desuccinylase; Q9NXA8; Purified SirT5, succinyl-peptide AMC, trypsin-coupled fluorescence; inhibition, % at 15 µM; hit rate 1.1% among 330,000; AID 652115; in the data active means inhibition above about 15%
Target sequence (Q9NXA8 whole entry, looked up): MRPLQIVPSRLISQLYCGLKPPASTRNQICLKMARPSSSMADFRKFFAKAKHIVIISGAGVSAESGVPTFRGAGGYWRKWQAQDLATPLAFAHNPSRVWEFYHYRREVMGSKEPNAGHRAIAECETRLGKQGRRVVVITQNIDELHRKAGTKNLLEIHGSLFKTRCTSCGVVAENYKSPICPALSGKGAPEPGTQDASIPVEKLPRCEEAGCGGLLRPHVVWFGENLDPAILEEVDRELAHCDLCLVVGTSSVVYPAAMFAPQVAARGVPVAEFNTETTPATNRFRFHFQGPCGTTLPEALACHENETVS
Statin myotox sup: suppression of simvastatin myotoxicity. C2C12 myotubes + simvastatin, ATP luminescence, 48 h; scaled: DMSO 0, geranylgeraniol control 100. rescue of ATP level, % at 7.49 µM. hit rate 0.78% among 330,000;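 active means mean ATP rescue above about 67%, or every replicate alone reaching that limit, limit read from the data, passing the limit was not always enough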;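 further: myotubes were challenged with 10 µM simvastatin during compound exposure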
FN deposition inh: fibronectin deposition inhibition | AH1F fibroblasts, Alexa488-fibronectin deposition fluorescence, overnight | inhibition, % at 12.6 µM | hit rate 0.086% among 350,000 | AID 743247;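 active means mean inhibition across replicates of 30% or more, regardless of how many single replicates reach that level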;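 further: positive control wells lacked labelled fibronectin entirely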
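Material – AH1F fibroblast monolayer, labelled fibronectin deposition · Reagent – labelled fibronectin 24 nM · Timing – 1 h adhesion, overnight exposure · Measured by – fluorescence at 485 nm excitation, 525 nm emission · Read-out – inhibition of fibronectin deposition signal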
E-sel inducer: E-selectin induction on HUVECs; activation, % at 7.58 µM; hit rate 0.37% among 260,000; HUVEC E-selectin immunofluorescence imaging; normalized: neutral wells 0, TNF-alpha wells 100;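 active means mean E-selectin-positive cell signal at least 10% of the positive control, reached in at least 60% of replicates, without over 20% cell loss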
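Test system: HUVEC; input: 3,000 HUVEC/well; measured by: immunofluorescence imaging; read-out: % PE-positive cells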
* hit, by the source's call; nt = not tested or not shown.

SMILES	FGF22 binding	Ecoli rRNA inh	SIRT5 inh	Statin myotox sup	FN deposition inh	E-sel inducer
CC(C)(C)c1nnc2sc(SCC(=O)N3CCc4ccccc43)nn2c1=O	43*	18	1	2	2	0
COc1ccc(-c2csc(NC(=O)c3c(C)noc3C)n2)cc1	0	-6	1	-74	-6	nt
C[C@H](CO)N1C[C@H](C)[C@@H](CN(C)S(=O)(=O)c2ccc(F)cc2)Oc2c(NC(=O)c3cnccn3)cccc2C1=O	0	-3	1	-18	nt	0
COc1cc(Br)c(CNc2cc(C)ccc2C)cc1OC	0	-24*	6	1	-4	0
CCOc1ccc(NC(=S)NN2C(C)CCCC2C)cc1 (centres undefined)	nt	nt	nt	nt	-2	nt
CC(=O)N(C)C[C@@H]1Oc2ncc(C#CC3(O)CCCC3)cc2C(=O)N([C@H](C)CO)C[C@@H]1C	-1	4	-1	0	2	0
C[C@@H]1CN([C@H](C)CO)C(=O)c2cc(-c3ccc(C#N)cc3)cnc2O[C@@H]1CN(C)C(=O)c1ccccc1	nt	1	-7	8	2	1
Cc1nnc(SCC(=O)NCc2ccc3c(c2)OCO3)n1C	43*	16	-7	nt	17	3
CC(C)(C)Cc1nnc(NC(=O)CCc2ccccc2)s1	0	19	-5	-13	-1	0
COc1cccc(S(=O)(=O)N[C@H]2CC[C@@H](CC(=O)NC3CCC3)O[C@@H]2CO)c1	0	-1	9	19	nt	0
O=C(NCCN1CCN(Cc2ccccc2)CC1)Nc1cc(Cl)cc(Cl)c1	0	-49*	-3	-25	-12	0
O=C1CCC[C@@H]2Cc3nc4ccc(O)cc4cc3[C@@H]3CCN1[C@H]23	0	7	nt	7	-9	0
NNC(=O)Cc1csc(-c2ccccc2)n1	0	-28*	1	nt	-4	nt
O=C(Cn1cnc2ccccc2c1=O)Nc1ccc(S(=O)(=O)N2CCCC2)cc1	0	-7	16*	nt	-2	nt
CCOC(=O)N1CCN(c2c(N3CCN(c4ccc(OC)cc4)CC3)c(=O)c2=O)CC1	-1	6	3	-1	0	-1
C[C@@H]1CN([C@@H](C)CO)C(=O)c2cc(NC(=O)Nc3ccc4c(c3)OCO4)ccc2O[C@H]1CN(C)S(=O)(=O)c1ccccc1	0	-6	2	nt	nt	1
CC(C)NC(=O)Nc1ccc2c(c1)CC(=O)N([C@H](C)CO)C[C@@H](C)[C@@H](CN(C)Cc1ccc(Cl)c(Cl)c1)O2	0	-10	8	15	nt	47*
CN1C(=O)c2cc(NC(=O)NC3CCCC3)ccc2OC[C@H]2O[C@H](CC(=O)O)CC[C@H]21	0	1	-6	13	nt	0
NS(=O)(=O)c1cccc(NC(=O)c2cccc(-c3ccc(O)cc3)c2)c1	0	-26*	-9	5	-8	nt
COc1ccc2c(=O)c(C(=O)NCCc3ccccc3)c[nH]c2c1	0	-27*	0	-7	0	0
Cc1noc(C)c1NC(=O)Nc1ccc2c(c1)C(=O)N([C@@H](C)CO)C[C@H](C)[C@@H](CN(C)C(=O)NC1CCCCC1)OCCCC[C@H](C)O2	0	-4	2	nt	nt	0
CCOC(=O)C1(C(N)=O)OC1(c1ccc(Cl)cc1)c1ccccc1Cl (centres undefined)	0	-19*	nt	11	-2	0
Cc1cc(Cl)ccc1OCC(=O)Nc1ccccc1C(=O)N1CCOCC1	0	0	-2	0	nt	0
CC1CCN(S(=O)(=O)c2cccc3cccnc23)CC1	0	1	-3	17	-10	0
c1ccc(-c2ncc(CN3CCN(c4ccccn4)CC3)[nH]2)cc1	0	6	-5	79*	2	0
SMILES	FGF22 binding	Ecoli rRNA inh	SIRT5 inh	Statin myotox sup	FN deposition inh	E-sel inducer
CC(C)Oc1cccc(C(=O)C2CCCN(C(=O)c3cc(C4CC4)[nH]n3)C2)c1 (centres undefined)	0	-5	-4	8	7	nt
COc1cc(/C=C/C(=O)Nc2cccc(S(=O)(=O)N3CCOCC3)c2)ccc1OCC#N	4.1*	-4	-9	7	0	1
O=S(=O)(N[C@@H]1CC[C@@H](CCn2cc(C3CC3)nn2)O[C@@H]1CO)c1ccc(F)cc1	0	0	0	-2	nt	0
O=C(NNC(=O)c1ccccc1O)c1ccc(Br)cc1	0	-24*	-1	16	0	nt
Cc1noc(C)c1NC(=O)N[C@H]1CC[C@@H](CC(=O)Nc2ccccc2)O[C@H]1CO	0	-5	3	0	nt	0
Cc1ccc(-n2ncc(C(=O)N3CCc4ccccc4C3)c2NC(=O)c2ccco2)cc1C	nt	nt	nt	77*	-3	nt
Cc1noc(C)c1NC(=O)Nc1ccc2c(c1)C(=O)N([C@H](C)CO)C[C@H](C)[C@@H](CN(C)CC1CC1)OCCCC[C@@H](C)O2	0	3	2	nt	nt	0
C[C@H](CO)N1C[C@H](C)[C@@H](CN(C)C(=O)c2ccccc2F)Oc2ncc(Br)cc2C1=O	0	-8	0	5	-3	0
C[C@@H]1CN([C@@H](C)CO)C(=O)Cc2cc(NS(=O)(=O)c3ccc(F)cc3)ccc2O[C@H]1CN(C)Cc1ccc(-c2ccccc2)cc1	nt	4	nt	80*	nt	0
C[C@H]1CN([C@@H](C)CO)S(=O)(=O)c2ccc(C#CC3(O)CCCC3)cc2O[C@H]1CN(C)C(=O)c1ccncc1	0	1	-4	-12	-3	0
CCCn1c2ccccc2c2nnc(SCCN3CCOCC3)nc21	0	-14	19*	-18	8	nt
C/C(CC(=O)Nc1ccc(Cl)cc1C(F)(F)F)=N\NC(=O)c1ccccn1	43*	1	-4	nt	0	1
CC(=O)c1ccc(N2CCN(C(=S)Nc3ccc(Oc4ccccc4)cc3)CC2)cc1	16*	-10	-3	nt	-7	-1
